# From PubChem
# KDM4C inh = KDM4C (human) demethylase inhibition | hit rate 0.15% among 96,000 | GST-KDM4C 2-372, H3K9me3 peptide, LANCE TR-FRET | AID 720574 | inhibition, % at 12.5 µM;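 active = mean replicate inhibition above about 25%, with at least 55% of replicates also reaching it, limit read from the data, passing the limit was not always enough; inconclusive = only one of those two conditions met; inactive = neither condition met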
# Target sequence (Q9H3R0 2-372 limits assumed): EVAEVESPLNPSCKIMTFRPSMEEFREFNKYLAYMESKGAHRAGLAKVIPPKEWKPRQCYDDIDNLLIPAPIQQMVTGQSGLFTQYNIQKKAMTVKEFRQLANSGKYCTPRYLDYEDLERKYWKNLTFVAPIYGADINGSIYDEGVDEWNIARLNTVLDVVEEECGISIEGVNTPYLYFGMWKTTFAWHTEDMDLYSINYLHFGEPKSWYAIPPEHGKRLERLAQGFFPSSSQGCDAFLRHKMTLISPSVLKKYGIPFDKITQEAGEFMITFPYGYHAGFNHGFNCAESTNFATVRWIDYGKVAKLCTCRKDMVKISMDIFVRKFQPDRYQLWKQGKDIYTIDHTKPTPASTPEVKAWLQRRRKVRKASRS
#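 System – N-terminal GST-fused human GASC-1 (KDM4C) fragment, residues 2-372 · Input – enzyme final amount 10 nM · Technique – LANCE TR-FRET, Eu antibody, ULight-streptavidin, EDTA, ex 340 nm, em 618/671 nm · Medium – HEPES buffer, pH 7.5, plus ascorbate · Incubation – enzyme reaction 30 min, then detection 60 min, both room temperature · Reagent – H3K9me3 peptide with Fe(II)/2OG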
# Pf Dd2 growth = inhibitors of Plasmodium falciparum Dd2 growth | P. falciparum Dd2 growth, SYBR Green, 72 h; active compounds read low | AID 1159554 | hit rate 2.3% among 94,000 | activity change, % at 10 µM; in the data active = activity change below about -80%; inconclusive = no clear call, values can overlap the other calls
# T cruzi growth = T. cruzi proliferation inhibition | T. cruzi beta-gal in NIH3T3, GalScreen luminescence, 90 h | inhibition, % at 8.34 µM | hit rate 5.9% among 77,000 | AID 624255;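 active = mean inhibition above about 93%, with at least 55% of replicates each passing it, limit read from the data, passing the limit was not always enough; inconclusive = only one of those two conditions holds; inactive = neither condition holds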
# IDH1 mut inh = inhibitors of human IDH1 R132H; hit rate 0.18% among 70,000; inhibition, % at 10 µM; IDH1 R132H reductase, diaphorase/resazurin fluorescence, 60 min; O75874; in the data active = inhibition above about 34%; inconclusive = no clear call, values can overlap the other calls; inactive = below about 11%
# Numbers stand for hits; . = inactive; ? = inconclusive; / = no result shown; ! = repeats disagree. In the library only some 5.9% were active in any assay of this set; here they are far more common.
SMILES,KDM4C inh,Pf Dd2 growth,T cruzi growth,IDH1 mut inh
O=C(NC[C@H]1[C@H](c2ccccc2)[C@@H](CO)N1Cc1ccccn1)C1CCCC1,.,.,.,/
COCC(=O)N1[C@H](C#N)[C@@H](c2ccccc2-c2ccccc2)[C@H]1CO,.,-92.8,/,/
Cc1ccc(S(=O)(=O)N(C)C[C@@H]2OCCCC[C@@H](C)Oc3ccc(NC(=O)Nc4ccccc4)cc3C(=O)N([C@@H](C)CO)C[C@H]2C)cc1,.,.,.,/
C[C@@H]1CN([C@H](C)CO)C(=O)c2cc(/C=C/c3ccccc3)cnc2O[C@@H]1CN(C)C(=O)C1CC1,.,-86.0,/,/
C[C@@H]1CCCCO[C@@H](CN(C)S(=O)(=O)c2ccc(Cl)cc2)[C@H](C)CN([C@H](C)CO)C(=O)c2cc(NS(=O)(=O)c3ccc(F)cc3)ccc2O1,.,.,.,.
COc1ccc(-c2nc3ccccc3s2)cc1NC(=O)COc1ccc(Cl)cc1Cl,/,/,/,.
COc1ccccc1NC(=O)c1ccccc1NC(=O)COc1ccccc1C,/,/,/,.
COc1ccc2c3c([nH]c2c1)[C@@H](CO)N(Cc1ccncc1)CC31CCN(Cc2ccc(-c3ccccn3)cc2)CC1,.,-91,/,/
CO[C@H]1CN(C)C(=O)c2ccc(NS(=O)(=O)CC(F)(F)F)cc2OC[C@@H](C)N(Cc2nccs2)C[C@H]1C,.,-88,.,.
CC(C)C#Cc1ccc2c(c1)O[C@@H](CN(C)Cc1ccncc1)[C@H](C)CN([C@@H](C)CO)S2(=O)=O,.,.,121,.
Cc1ccc(NC(=O)Cn2cc(C(=O)c3cccs3)c3ccccc32)cc1Cl,/,/,/,.
N#C[C@H]1[C@H](c2ccc(C#CC3CCCC3)cc2)[C@H](CO)N1C(=O)Cc1ccccn1,.,.,/,/
COc1cccc(S(=O)(=O)Nc2ccc3c(c2)[C@@H]2C[C@H](CC(=O)NCc4ccc(Cl)cc4)O[C@@H](CO)[C@@H]2O3)c1,.,-82.1,.,.
C[C@H](CO)N1C[C@H](C)[C@H](CN(C)C(=O)Nc2ccc(F)cc2)Oc2ncc(Br)cc2C1=O,.,.,.,34!
Cc1ccc(O)c(NC(=O)CCN2C(=O)c3ccccc3C2=O)c1,/,/,/,.
C[C@@H]1CCCCO[C@@H](CN(C)S(=O)(=O)c2ccc(Cl)cc2)[C@@H](C)CN([C@H](C)CO)C(=O)c2cc(NC(=O)Nc3ccccc3)ccc2O1,.,-84.3,.,.
COc1ccc(C#Cc2cccc(-c3nc(C(=O)N[C@@H]4CCN(Cc5ccccc5)C4)cc4c3[C@H](CCO)N(S(=O)C(C)(C)C)C4)c2)cc1OC (stereo not given in full),/,-84,/,/
C[C@H](CO)N1C[C@H](C)[C@H](CN(C)Cc2ccc(C(=O)Nc3ccccc3N)cc2)Oc2ccc(NC(=O)Cc3ccccc3)cc2CC1=O,.,-87.4,/,/
COC(=O)C[C@@H]1C(C(=O)O)=CO[C@@H](O[C@@H]2O[C@H](CO)[C@@H](O)[C@H](O)[C@H]2O)/C1=C\COC(=O)/C=C/c1ccccc1,/,/,/,.
Cc1ccccc1-c1ccccc1[C@H]1[C@@H](C#N)N(C(=O)c2ccccc2)[C@@H]1CO,/,-93,/,/
C[C@@H]1CN([C@H](C)CO)S(=O)(=O)c2ccc(C#CC3CCCCC3)cc2O[C@@H]1CN(C)C,.,-81,.,.
C[C@H]1CN([C@@H](C)CO)C(=O)c2cccc(NC(=O)c3ccncc3)c2O[C@H]1CN(C)Cc1ccc(-c2ccccc2)cc1,.,.,.,.
Cc1cc(C)nc(N(C#N)C(C(=O)c2ccccc2)c2ccccc2)n1 (stereo not given),/,/,/,.
O=C(CC1(O)C(=O)Nc2ccccc21)c1ccc(NC(=O)C2CC2)cc1 (stereo not given),/,/,/,.
Cc1cc(C)c2oc(-c3ccc(C)c(NC(=O)COc4ccc(Cl)cc4)c3)nc2c1,/,/,/,.
SMILES,KDM4C inh,Pf Dd2 growth,T cruzi growth,IDH1 mut inh
COc1ccc(S(=O)(=O)N(C)C[C@H]2OCCCC[C@H](C)Oc3ccc(N(C)C)cc3C(=O)N([C@H](C)CO)C[C@H]2C)cc1,.,.,.,/
CCCN1C[C@H](C)[C@@H](OC)CN(C)C(=O)c2ccc(NC(=O)Nc3cccc(F)c3)cc2OC[C@H]1C,.,.,.,.
CC(=O)Nc1ccccc1NC(=O)COc1ccc(Br)cc1Cl,/,/,/,.
CCCC(=O)N1CC2(C1)CN(Cc1ccc(Cl)cc1)[C@@H](CO)c1[nH]c3cc(OC)ccc3c12,.,-92,/,/
N#C[C@H]1[C@@H](c2ccc(C#CC3(O)CCCC3)cc2)[C@@H](CO)N1C(=O)C1CCC1,.,.,.,/
COc1ccc(S(=O)(=O)Nc2ccc3c(c2)CC(=O)N([C@@H](C)CO)C[C@@H](C)[C@@H](CN(C)Cc2ccc4c(c2)OCO4)O3)cc1,.,.,.,.
Cc1ccc(S(=O)(=O)N(C)C[C@@H]2OCCCC[C@H](C)Oc3ccc(NC(=O)Nc4ccccc4)cc3C(=O)N([C@H](C)CO)C[C@H]2C)cc1,.,-89.9,.,/
C[C@@H]1CN([C@H](C)CO)C(=O)c2cc(-c3ccc(C#N)cc3)cnc2O[C@H]1CN(C)C(=O)Nc1ccc(C(F)(F)F)cc1,.,-94,/,/
COc1ccc(NC(=O)CN2C(=O)COc3ccc(Cl)cc32)cc1,/,/,/,.
O=c1[nH]c(=S)c2c(n1N1CCOCC1)CCC2,/,/,/,.
CO[C@H]1CN(C)C(=O)c2cc(NC(=O)Cc3ccccc3)ccc2OC[C@H](C)N(C(=O)c2ccccc2F)C[C@H]1C,.,-89,.,.
C[C@@H]1CN([C@H](C)CO)C(=O)c2cc(NC(=O)c3ccccc3)ccc2O[C@@H](C)CCCCO[C@H]1CN(C)C(=O)Nc1ccc(F)cc1,.,.,.,/
C[C@@H]1CN([C@@H](C)CO)C(=O)c2cc(NC(=O)Nc3ccccc3)ccc2O[C@@H](C)CCCCO[C@H]1CN(C)S(=O)(=O)c1ccccc1,.,/,/,.
CC(C)NC(=O)Nc1ccc2c(c1)C(=O)N([C@@H](C)CO)C[C@H](C)[C@H](CN(C)S(=O)(=O)c1ccc(Cl)cc1)OCCCC[C@@H](C)O2,.,-83.3,.,.
CC(C)C#Cc1ccc2c(c1)O[C@H](CN(C)Cc1ccncc1)[C@@H](C)CN([C@@H](C)CO)S2(=O)=O,.,.,117,.
COc1ccc(NC(=O)Nc2cccc3c2O[C@H](CN(C)Cc2ccc(C(=O)Nc4ccccc4N)cc2)[C@@H](C)CN([C@H](C)CO)C3=O)cc1,.,-83.5,/,/
CO[C@@H]1CN(C)C(=O)c2ccc(NC(=O)Nc3ccccc3F)cc2OC[C@@H](C)N(CC2CC2)C[C@H]1C,.,-88,.,.
N#Cc1ccc(-c2ccc([C@@H]3[C@@H]4CN(S(=O)(=O)Cc5ccccc5)C[C@H]3N4)cc2)cc1,.,-86,/,/
C[C@@H]1CN([C@H](C)CO)C(=O)c2cccc(NC(=O)CCCCCC(=O)Nc3ccccc3N)c2O[C@@H]1CN(C)C(=O)Nc1ccc2c(c1)OCO2,.,-82.0,/,/
O=C(Nc1ccccc1)N1CCCCN2[C@H](CO)[C@H](c3ccc(C#Cc4cccnc4)cc3)[C@@H]2C1,.,-88,.,/
COc1cccc(C#Cc2ccc([C@H]3[C@@H](CO)N4C(=O)CN(C(=O)Cc5ccccc5)C[C@H]34)cc2)c1,.,-94,/,/
CC(C)(C)OC(=O)NC/C=N/NC(=O)CCCCCCC(=O)O,/,/,/,.
c1ccc2c(c1)OCC(c1nn3c(Cn4cnc5ccccc54)nnc3s1)O2 (stereo not given),/,/,/,.
